This note sets out measurements from ChEMBL document CHEMBL3865853, “Synthesis and Bioevaluation of 3,6-Diaryl-[1,2,4]triazolo[4,3-b] Pyridazines as Antitubulin Agents” (ACS Med Chem Lett, 2016).

The structures appear in SMILES notation. Activity calls are given as the source filed them. The rule behind the calls is not given here.

A short description of assay [1]: Cytotoxicity against human A549 cells assessed as reduction in cell viability after 24 hrs by MTT assay. The class given is functional, cell-based. To be noted: A549, 24 h. The procedure, abridged: (§1)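 MTT viability assay on A549, HT-1080 and SGC-7901 cells; IC50 as concentration giving 50% inhibition; each experiment run in triplicate.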
Assay [2] can be described thus: Cytotoxicity against human HT1080 cells assessed as reduction in cell viability after 24 hrs by MTT assay. It is filed as functional, cell-based. The settings on record: HT-1080, 24 h. The method in brief: as §1
(Formazan colour is commonly taken as a measure of viable cells.)

Assay [3] can be described thus: Cytotoxicity against human SGC7901 cells assessed as reduction in cell viability after 24 hrs by MTT assay. The class given is functional, cell-based. To be noted: SGC-7901, 24 h. The procedure, abridged:
as §1

Assay [4] is described as follows: Cell cycle arrest in human A549 cells assessed as accumulation in G2/M phase at 0.016 uM by propidium iodide-staining based FACS analysis. It is filed as functional. To be noted: TDE = time-dependent effect. Background: In flow cytometry, cells or beads pass a laser one at a time.
The nature of assay [5]: (§2) Inhibition of pig brain tubulin polymerization measured at 1 min intervals for 90 mins by spectrophotometric analysis. Also on record: species or system Sus scrofa. The method in brief: (§3)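 Purified tubulin incubated at room temperature with test agent (0.33–10 μM range used), paclitaxel 5.0 μM, or DMSO vehicle; polymerization followed, IC50 derived; mean ± SD of three experiments in triplicate.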

The next assay is filed under the species Sus scrofa. The assay is described as §2. The procedure, abridged:
as §3

The subject of another assay is A549. As to the kind of experiment: Inhibition of alpha-tubulin polymerization in human A549 cells assessed as destruction of tubulin network at 2 times IC50 after 12 hrs by DAPI/FITC-dual staining based fluorescence microscopic analysis. It is filed as cell-based. The method in brief: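 Indirect immunofluorescence of microtubule network in cultured A549 cells after treatment at 2-fold IC50 concentrations; DMSO-treated cells as vehicle control.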

Assay [6] in a line: Cell cycle arrest in human A549 cells assessed as accumulation in G2/M phase after 12 hrs by propidium iodide-staining based FACS analysis. The class given is functional.
Assay [7] can be described thus: Cell cycle arrest in human A549 cells assessed as accumulation in G2/M phase at 0.018 uM by propidium iodide-staining based FACS analysis. It is filed as functional.

As for `COc1ccc(-c2nnc3ccc(-c4ccc(C)cc4)nn23)c(OC)c1OC`, the IC50 (in general, the concentration needed to halve the response being measured) in assay [1] was 10.4 µM; in assay [2], 170 nM; in assay [3], 4530 nM.

With `COc1cc(-c2nnc3ccc(-c4cccc([N+](=O)[O-])c4)nn23)cc(OC)c1OC`, the results for the IC50 in [1], in [2] and in assay [3] were 90.5 µM, 50000 nM and 86400 nM, respectively.

Regarding `COc1cc(-c2nnc3ccc(-c4cccc(Br)c4)nn23)cc(OC)c1OC`, the IC50 in [1] is 52.2 µM; in [2], 54500 nM; in [3], 59000 nM.

For `COc1cc(-c2nnc3ccc(-c4cccc(Cl)c4)nn23)cc(OC)c1OC`, the figures for the IC50 in assay [1], in [2] and in assay [3] were 47.9 µM, 60500 nM and 63100 nM, respectively.

As to `COc1cc(-c2nnc3ccc(-c4ccc(F)cc4)nn23)cc(OC)c1OC`, the IC50 is 2.18 µM in assay [1], 21 nM in [2] and 2020 nM in assay [3].

In the case of `COc1ccc(-c2ccc3nnc(-c4cc(OC)c(OC)c(OC)c4)n3n2)cc1N`, the Activity entry is “Tde” in [4] and “Dose-dependent effect” in assay [6]. Moreover, the IC50 worked out at 1800 nM in assay [5], 0.008 µM in assay [1], 12 nM in [2] and 14 nM in [3]. Moreover, the inhibition entry in the assay filed under Sus scrofa is “Dose-dependent effect”. The inhibition entry in the assay with A549 was “Active”.

As to `COc1ccc(-c2ccc3nnc(-c4ccc(OC)c(OC)c4OC)n3n2)cc1[N+](=O)[O-]`, the IC50 is 11.4 µM in assay [1], 18200 nM in assay [2] and 9140 nM in [3].

For the compound `COc1cc(-c2nnc3ccc(-c4ccc(N)cc4)nn23)cc(OC)c1OC`, the half-inhibitory concentration (IC50) is 2.35 µM in [1], 1620 nM in assay [2] and 1230 nM in assay [3].

For `COc1cc(-c2nnc3ccc(-c4ccc(C)cc4)nn23)cc(OC)c1OC`, the IC50 in assay [1] is 0.023 µM; in [2], 140 nM; in assay [3] it was 16 nM.

As for `COc1cc(-c2nnc3ccc(-c4cccc(N)c4)nn23)cc(OC)c1OC`, the IC50 in assay [1] was 2.98 µM; in [2], 390 nM; in assay [3], 980 nM.

As to `COc1ccc(/C=C\c2cc(OC)c(OC)c(OC)c2)cc1O` [COMBRETASTATIN A4], the inhibition result in the assay listed under Sus scrofa is “Dose-dependent effect”. Moreover, in the assay on A549, the inhibition entry was “Active”. For the same compound, the IC50 in [1] was 0.009 µM; in [2], 9 nM; in assay [3], 12 nM. Besides, the result in assay [7] was Active.

Consider `COc1ccc(-c2ccc3nnc(-c4ccc(OC)c(OC)c4OC)n3n2)cc1`, for which the IC50 in [1] stood at 6.98 µM; in [2] it was 5570 nM; in assay [3] it was 420 nM.

Turning to `COc1cc(-c2nnc3ccc(-c4ccc(C#N)cc4)nn23)cc(OC)c1OC`, the IC50 came to 51.6 µM in assay [1], 33500 nM in assay [2] and 30900 nM in assay [3].

As to `COc1cc(-c2nnc3ccc(-c4ccc(SC)cc4)nn23)cc(OC)c1OC`, the IC50 in [1] stood at 0.28 µM; in [2] it was 73 nM; in assay [3], 98 nM.

For `COc1cc(-c2nnc3ccc(-c4ccc(Br)cc4)nn23)cc(OC)c1OC`, the figures for the IC50 in [1], in assay [2] and in assay [3] were 0.78 µM, 150 nM and 1280 nM, respectively.

In the case of `COc1ccc(-c2ccc3nnc(-c4cc(OC)c(OC)c(OC)c4)n3n2)cc1[N+](=O)[O-]`, the IC50 stood at 4.57 µM in assay [1], 6850 nM in assay [2] and 2280 nM in assay [3].

On to `COc1cc(-c2nnc3ccc(-c4ccc([N+](=O)[O-])cc4)nn23)cc(OC)c1OC`, for which the IC50 in assay [1] worked out at 3.85 µM; in assay [2], 4940 nM; in assay [3], 2380 nM.

For the compound `COc1ccc(-c2ccc3nnc(-c4ccc(OC)c(OC)c4OC)n3n2)cc1N`, the 50% inhibitory concentration (IC50) in assay [1] stood at 2.62 µM; in assay [2], 920 nM; in assay [3] it was 910 nM.

With `COc1ccc(-c2ccc3nnc(-c4cc(OC)c(OC)c(OC)c4)n3n2)cc1`, the IC50 in assay [1] is 0.051 µM; in assay [2], 17 nM; in assay [3], 260 nM.

For the compound `COc1cc(-c2nnc3ccc(-c4ccc(Cl)cc4)nn23)cc(OC)c1OC`, the results for the IC50 in [1], in assay [2] and in assay [3] were 0.051 µM, 450 nM and 25 nM, respectively.

For `COc1cc(-c2nnc3ccc(-c4ccc(C(F)(F)F)cc4)nn23)cc(OC)c1OC`, the results for the IC50 in assay [1], in assay [2] and in assay [3] were 10.4 µM, 1860 nM and 2210 nM, respectively.

With `COc1ccc(-c2ccc3nnc(-c4cc(OC)c(OC)c(OC)c4)n3n2)cc1F`, the figures for the IC50 in assay [1], in assay [2] and in assay [3] were 4.23 µM, 1690 nM and 4170 nM, respectively.
